Experimental data from ChEMBL document CHEMBL2311276, “Synthesis of amidine and bis amidine derivatives and their evaluation for anti-inflammatory and anticancer activity” (Eur J Med Chem, 2013).

Tests used:
[1] = tested on: HCT-15; experiment: Cytotoxicity against human HCT15 cells assessed as growth inhibition at 1 x 10 '-5 M after 24 hrs by MTT assay; format: functional; conditions: HCT-15, 24 h, read-out: GI
Summary of the method: (§1)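 MTT screen at a single concentration of 1 × 10⁻⁵ M, 24 h exposure. Seeding was 5 × 10³ cells/well in RPMI-1640 with 2 mM glutamine. Vehicle was 0.1% final DMSO. MTT was added for 4 h at 37 °C, formazan dissolved in DMSO/glycine buffer (pH 10.5), and A570 read. Percent growth inhibition was calculated against vehicle-treated cells; triplicate, mean of three independent experiments.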

[2] = tested on: HepG2; experiment: Cytotoxicity against human HepG2 cells assessed as growth inhibition at 1 x 10 '-5 M after 24 hrs by MTT assay; format: functional; conditions: HepG2, 24 h, read-out: GI; summary of the method: as §1
[3] = tested on: PA-1; experiment: Cytotoxicity against human PA1 cells assessed as growth inhibition at 1 x 10 '-5 M after 24 hrs by MTT assay; format: functional; conditions: PA-1, 24 h, read-out: GI; summary of the method: as §1
[4] = tested on: NCI-H522; experiment: Cytotoxicity against human NCI-H522 cells assessed as growth inhibition at 1 x 10 '-5 M after 24 hrs by MTT assay; format: functional; conditions: NCI-H522, 24 h, read-out: GI; summary of the method: as §1
[5] = tested on: T47D; experiment: Cytotoxicity against human T47D cells assessed as growth inhibition at 1 x 10 '-5 M after 24 hrs by MTT assay; format: functional; conditions: read-out: GI; summary of the method: as §1
[6] = tested on: Rattus norvegicus; experiment: Antiinflammatory activity in Charles Foster albino rat assessed as inhibition of carrageenan-induced paw edema at 50 mg/kg, po administered 30 mins before carrageenan challenge measured after 1 to 3 hrs by plethysmometer analysis; format: functional
Summary of the method: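 Rats of both sexes (120–160 g; pregnant females excluded), five per group, were dosed orally at 50 mg/kg. After 30 min, 0.20 mL of freshly prepared 1% carrageenan in 0.9% NaCl was injected into the plantar aponeurosis of the hind paw. Paw volume was read by water plethysmometer before and 1–3 h later. Percent inhibition was taken against a carrageenan-only control group of five rats.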

[7] = tested on: COS-1; experiment: Cytotoxicity against african green monkey COS1 cells after 24 hrs by MTT assay; format: cell-based; conditions: Chlorocebus aethiops, COS-1, 24 h
[8] = tested on: PA-1; experiment: Cytotoxicity against human PA1 cells after 24 hrs by MTT assay; format: functional, cell-based; conditions: PA-1, 24 h
Summary of the method: (§2)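 Cell lines came from NCCS Pune and were grown in RPMI-1640 with 2 mM glutamine, pH 7.4. Cells were seeded at 5 × 10³ per well and exposed to serial dilutions in DMSO for 24 h, with 0.1% final DMSO as vehicle control. MTT (5 mg/ml) was added for 4 h at 37 °C. Formazan was dissolved in DMSO plus Sorensen glycine buffer (pH 10.5) and read at 570 nm. IC50 came from % inhibition versus vehicle; triplicate, mean ± SD of three experiments.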

[9] = tested on: HepG2; experiment: Cytotoxicity against human HepG2 cells after 24 hrs by MTT assay; format: functional, cell-based; conditions: HepG2, 24 h; summary of the method: as §2
[10] = tested on: NCI-H522; experiment: Cytotoxicity against human NCI-H522 cells after 24 hrs by MTT assay; format: functional, cell-based; conditions: NCI-H522, 24 h; summary of the method: as §2
[11] = tested on: HCT-15; experiment: Cytotoxicity against human HCT15 cells after 24 hrs by MTT assay; format: functional, cell-based; conditions: HCT-15, 24 h; summary of the method: as §2
[12] = tested on: T47D; experiment: Cytotoxicity against human T47D cells after 24 hrs by MTT assay; format: functional, cell-based; summary of the method: as §2

| SMILES | inhibition of growth at 10 µM [1] | inhibition of growth at 10 µM [2] | inhibition of growth at 10 µM [3] | inhibition of growth at 10 µM [4] | inhibition of growth at 10 µM [5] | inhibition in vivo at 50 mg/kg [6] | IC50 [7] | IC50 [8] | IC50 [9] | IC50 [10] | IC50 [11] | IC50 [12] |
| --- | --- | --- | --- | --- | --- | --- | --- | --- | --- | --- | --- | --- |
| N=C(NCCCCNC(=N)c1cnccn1)c1cnccn1 | 9% | 17% | 15% | 5% | 19% | 37% | – | – | – | – | – | – |
| N=C(NCCCN1CCN(CCCNC(=N)c2ccccn2)CC1)c1ccccn1 | 31% | 34% | 31% | 39% | 39% | 38% | 203 µM | 39.7 µM | 20.8 µM | 22 µM | 25.1 µM | 22.5 µM |
| N=C(NCCCN1CCN(CCCNC(=N)c2ccncc2)CC1)c1ccncc1 | 9% | 6% | 13% | 31% | 2% | 31% | – | – | – | – | – | – |
| N=C(NCCCN1CCN(CCCNC(=N)c2cnccn2)CC1)c1cnccn1 | 12% | 22% | 26% | 15% | 28% | 27% | – | – | – | – | – | – |
| N=C(Nc1ccc(-c2ccc(NC(=N)c3cnccn3)cc2)cc1)c1cnccn1 | 45% | 37% | 43% | 43% | 14% | 31% | 100 µM | 17.1 µM | 20.3 µM | 14.1 µM | 11.9 µM | 62.4 µM |
| N=C(NCCN1CCOCC1)c1ccccn1 | 12% | 40% | 43% | 31% | 21% | 0% | – | – | – | – | – | – |
| N=C(NCCN1CCOCC1)c1ccncc1 | 17% | 9% | 43% | 11% | 12% | 28% | – | – | – | – | – | – |
| C[C@@H]1C[C@@H]([C@H](O)CC2CC(=O)NC(=O)C2)C(=O)[C@@H](C)C1 [CYCLOHEXIMIDE] | 16% | 18% | 34% | 9% | 11% | – | 128 µM | 40.6 µM | 57.1 µM | 60.1 µM | 54.1 µM | 65.1 µM |
| O=P1(N(CCCl)CCCl)NCCCO1 (stereo not drawn) [CYCLOPHOSPHAMIDE ANHYDROUS] | 4% | 18% | 12% | 11% | 9% | – | 125 µM | 64.1 µM | 55.3 µM | 67.9 µM | 74.3 µM | 70.1 µM |
| O=c1[nH]cc(F)c(=O)[nH]1 [FLUOROURACIL] | 19% | 32% | 22% | 13% | 15% | – | 110 µM | 39.5 µM | 29.9 µM | 56.8 µM | 45 µM | 51.8 µM |
| CC(C)Cc1ccc(C(C)C(=O)O)cc1 (stereo not drawn) [IBUPROFEN] | – | – | – | – | – | 39% | – | – | – | – | – | – |
